Data on 21 compounds can be found in ChEMBL document CHEMBL1133760, “4-(3-Chloro-4-methoxybenzyl)aminophthalazines: synthesis and inhibitory activity toward phosphodiesterase 5” (J Med Chem, 2000).

Counter-ions that a name gives are not always drawn.

As a reminder, the IC50 is the concentration that inhibits the measured activity by half. Low values mean greater potency in that assay, high ones weaker potency in that assay. One may read the AUC as concentration integrated over time. The half-life is the time needed for the level to fall by half in the phase considered. One may read the Tmax as the time from dosing to the highest level. A word on the Cmax: it is the highest concentration seen after dosing. Broadly, the EC50 is the concentration needed to bring the measured effect to its halfway point.

Data set [1] deals with T1, PDE II (Sus scrofa, UniProt F1SUV3). The data set can be described thus: Inhibition of phosphodiesterase 2 (PDE2) from porcine platelets, range 0.841-1.15. Particulars: in the assay text read “porcine adrenal” for “porcine platelets”. The method in brief:
(§1)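 Two-step radioisotopic PDE activity assay (modified) with 1 µM [3H]cGMP as substrate. Enzymes were isolated from porcine tissues, and PDE5 was purified by DEAE-Toyopearl 650S chromatography. Inhibitors were diluted from DMSO into assay buffer over 10^-10 to 10^-6 M, with 1% (v/v) DMSO final. IC50 came from log concentration-inhibition curves (at least four points), as the mean of three experiments.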

The nature of data set [2]: Pharmacokinetic parameter, AUC (area under curve) after 0.3 mg/kg iv administration in rats. The format is ADME, organism-based. Also on record: dose 0.3 mg/kg, route intravenous. Particulars: rat, in vivo. The method in brief:
(§2)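 Rats received a 0.3 mg/kg dose intravenously or orally, with n = 4 per route. Plasma pharmacokinetic parameters were then derived.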

Data set [3] deals with T2, Phosphodiesterase 4A (Sus scrofa, UniProt O77823).
T2 sequence (O77823 whole entry): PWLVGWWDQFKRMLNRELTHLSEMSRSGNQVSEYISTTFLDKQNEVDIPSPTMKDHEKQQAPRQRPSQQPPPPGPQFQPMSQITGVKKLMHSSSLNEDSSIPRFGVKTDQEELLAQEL
The data set can be described thus: Inhibition of phosphodiesterase 4 (PDE4) from porcine liver, range 1.01-1.36. The method in brief: as §1

Data set [4] can be described thus: Pharmacokinetic parameter, Bioavailability (F) after 0.3 mg/kg po administration in rats. Particulars: rat, in vivo, read-out: BA. It is filed as ADME, organism-based. The method in brief:
as §2

A short description of data set [5]: Pharmacokinetic parameter, t1/2 after 0.3 mg/kg iv administration in rats. The format is ADME, organism-based. Also on record: dose 0.3 mg/kg, route intravenous. Particulars: rat, in vivo. The method in brief:
as §2

Data set [6] is described as follows: Pharmacokinetic parameter, tmax after 0.3 mg/kg po administration in rats. The format is ADME, organism-based. Also on record: dose 0.3 mg/kg, route oral. Particulars: rat, in vivo. An outline of the steps:
as §2

The nature of data set [7]: Pharmacokinetic parameter, Cmax (plasma conc.) after 0.3 mg/kg po administration in rats. The format is ADME, organism-based. Also noted: dose 0.3 mg/kg, route oral. Particulars: rat. The method in brief: as §2
The species named for another data set is Sus scrofa. The data set can be described thus: Vasorelaxant effect was evaluated on isolated porcine coronary arteries precontracted with PGF-2 alpha. It is filed as functional. The method in brief: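 Endothelium-intact porcine coronary artery strips were held in Krebs-Henseleit (37 °C, pH 7.4, 95% O2-5% CO2) at 1 g resting tension. Endothelium was verified by 10^-8 M bradykinin relaxation after 50 mM KCl contraction. Strips were contracted with 10^-5 M PGF2α, then given cumulative compound additions. Relaxation was expressed as % of the PGF2α contraction. EC50 came from log concentration curves, as the mean of two experiments.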

In data set [8] the target is T3, Phosphodiesterase 3A (Sus scrofa, UniProt Q9XSW7).
T3 sequence (Q9XSW7 whole entry): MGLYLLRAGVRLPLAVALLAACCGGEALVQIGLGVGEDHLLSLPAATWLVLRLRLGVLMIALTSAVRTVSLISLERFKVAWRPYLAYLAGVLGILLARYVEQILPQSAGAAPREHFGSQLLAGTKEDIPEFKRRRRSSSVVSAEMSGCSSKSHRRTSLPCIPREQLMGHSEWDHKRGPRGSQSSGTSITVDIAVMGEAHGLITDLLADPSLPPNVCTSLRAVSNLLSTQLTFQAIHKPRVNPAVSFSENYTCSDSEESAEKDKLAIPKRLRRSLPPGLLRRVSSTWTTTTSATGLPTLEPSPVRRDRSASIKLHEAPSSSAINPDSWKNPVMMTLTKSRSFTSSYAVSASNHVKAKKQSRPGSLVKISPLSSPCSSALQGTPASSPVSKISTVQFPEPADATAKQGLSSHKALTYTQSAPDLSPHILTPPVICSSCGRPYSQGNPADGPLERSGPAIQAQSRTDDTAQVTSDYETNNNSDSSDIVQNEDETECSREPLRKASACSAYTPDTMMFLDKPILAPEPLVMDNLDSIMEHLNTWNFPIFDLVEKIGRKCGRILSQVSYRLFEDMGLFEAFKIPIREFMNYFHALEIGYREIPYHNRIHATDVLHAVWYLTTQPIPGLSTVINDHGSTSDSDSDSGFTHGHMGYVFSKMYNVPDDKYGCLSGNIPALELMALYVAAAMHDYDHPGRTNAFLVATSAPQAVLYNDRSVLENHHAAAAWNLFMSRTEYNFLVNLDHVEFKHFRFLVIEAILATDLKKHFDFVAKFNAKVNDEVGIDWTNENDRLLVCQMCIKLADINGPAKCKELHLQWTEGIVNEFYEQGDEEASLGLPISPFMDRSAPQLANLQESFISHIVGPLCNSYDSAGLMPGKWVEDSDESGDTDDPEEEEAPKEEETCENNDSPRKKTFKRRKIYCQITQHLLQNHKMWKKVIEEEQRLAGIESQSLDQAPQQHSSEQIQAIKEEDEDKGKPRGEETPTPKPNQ
The experiment in a line: Inhibition of phosphodiesterase 3 (PDE3) from porcine platelets, range 11.4-26.9. The method in brief: as §1

Data set [9] is described as follows: Pharmacokinetic parameter, AUC (area under curve) after 0.3 mg/kg po administration in rats. It is filed as ADME, organism-based. Also on record: dose 0.3 mg/kg, route oral. Particulars: rat, in vivo. An outline of the steps: as §2
A short description of data set [10]: Inhibition of phosphodiesterase 1 (PDE1) from porcine adrenal tissue, range 20.0-34.4. Also on record: species or system Sus scrofa. Particulars: in the assay text read “porcine aorta” for “porcine adrenal tissue”. An outline of the steps: as §1
Data set [11] deals with T3, Phosphodiesterase 3A. The data set can be described thus: Inhibition of phosphodiesterase 3 (PDE3) from porcine platelets, range 31.8-60.7.
Data set [12] in a line: Inhibition of phosphodiesterase 1 (PDE1) from porcine adrenal tissue, range 51.1-108. Also noted: species or system Sus scrofa. Particulars: in the assay text read “porcine aorta” for “porcine adrenal tissue”. An outline of the steps:
as §1

In data set [13] the target is T3, Phosphodiesterase 3A. The data set can be described thus: Inhibition of phosphodiesterase 3 (PDE3) from porcine platelets. An outline of the steps:
as §1

Data set [14] can be described thus: Inhibition of phosphodiesterase 1 (PDE1) from porcine adrenal tissue, range 26.5-36.7. Also noted: species or system Sus scrofa. Particulars: in the assay text read “porcine aorta” for “porcine adrenal tissue”. An outline of the steps: as §1
Data set [15] concerns the target T2, Phosphodiesterase 4A. The data set can be described thus: Inhibition of phosphodiesterase 4 (PDE4) from porcine liver. The method in brief:
as §1

The target of data set [16] is T1, PDE II. The experiment in a line: Inhibition of phosphodiesterase 2 (PDE2) from porcine adrenal.
Data set [17] can be described thus: Inhibition of phosphodiesterase 1 (PDE1) from porcine adrenal tissue. Particulars: in the assay text read “porcine aorta” for “porcine adrenal tissue”. The format is tissue-based, Sus scrofa. An outline of the steps: as §1
Data set [18] deals with T2, Phosphodiesterase 4A. The data set can be described thus: Inhibition of phosphodiesterase 4 (PDE4) from porcine liver, range 10.4-16.3. An outline of the steps:
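PDE4 isolated from porcine liver; activity measured by a modified two-step radioisotopic assay. Compounds dissolved in DMSO and diluted in assay buffer to 10^-10 to 10^-6 M, with 1% (v/v) final DMSO. IC50 taken from logarithmic concentration-inhibition curves of at least four points, as the mean of three experiments.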

As to `COc1ccc(CNc2nnc(N3CCC(O)CC3)c3ccc(C#N)cc23)cc1Cl.Cl`, the IC50 at PDE II [1] was found to be 984 nM; at Phosphodiesterase 4A [3] it was 1170 nM; against Phosphodiesterase 3A [8], 17500 nM; in data set [10], 26200 nM. Besides, the area under the curve (AUC) came out at 166 ng·h/mL in [2] and 32.4 ng·h/mL in data set [9]. The bioavailability in data set [4] worked out at 19.5%. In data set [5], this compound showed a half-life of 2.2 h. In data set [6], the Tmax was found to be 0.25 h. The same compound yielded a Cmax in data set [7] of 25.5 ng/mL. Also, the EC50 in the data set listed under Sus scrofa is 13 nM. As to `COc1ccc(CNc2nnc(N3CC[S+]([O-])CC3)c3ccc(C#N)cc23)cc1Cl`, a half-maximal effect in the data set listed under Sus scrofa (EC50) was put at 50 nM. Regarding `OCCN(CCO)c1nc(N2CCCCC2)c2nc(N(CCO)CCO)nc(N3CCCCC3)c2n1` [DIPYRIDAMOLE], the values for the IC50 (at Phosphodiesterase 3A [11]; in data set [12]) were 44000 nM and 74500 nM, respectively. With `CCCOc1ccccc1-c1nc2[nH]nnc2c(=O)[nH]1` [ZAPRINAST], the IC50 at Phosphodiesterase 3A [13] is greater than 100000 nM; in [14], 31200 nM; on Phosphodiesterase 4A [15], greater than 100000 nM. In turn, `COc1ccc(CNc2nnc(N3CCNCC3)c3ccc(C#N)cc23)cc1Cl` came in with an EC50 in the data set filed under Sus scrofa of 870 nM. In the data set filed under Sus scrofa, `COc1ccc(CNc2nnc(N3CC=CCC3)c3ccc(C#N)cc23)cc1Cl` showed an EC50 of 130 nM.

Turning to `CCCc1nn(C)c2c(=O)[nH]c(-c3cc(S(=O)(=O)N4CCN(C)CC4)ccc3OCC)nc12` [SILDENAFIL CITRATE], it took 38 nM to reach a half-maximal effect in the data set listed under Sus scrofa (EC50). For the compound `COc1ccc(C2CNC(=O)C2)cc1OC1CCCC1` (stereo not drawn) [ROLIPRAM], the concentration for half-maximal inhibition (IC50) was greater than 100000 nM on PDE II [16], greater than 100000 nM at Phosphodiesterase 3A [13], greater than 100000 nM in data set [17] and 3630 nM against Phosphodiesterase 4A [15].

In the data set listed under Sus scrofa, `COc1ccc(CNc2nnc(N3CCC(O)CC3)c3ccc(C(F)(F)F)cc23)cc1Cl` registered an EC50 of 120 nM.

In the data set filed under Sus scrofa, `COc1ccc(CNc2nnc(N3CCC(O)CC3)c3ccc(Cl)cc23)cc1Cl` came in with an EC50 of 780 nM. As for `Cc1[nH]c(=O)c(C#N)cc1-c1ccncc1` [MILRINONE], the IC50 on Phosphodiesterase 4A [18] is 13000 nM; in data set [17], greater than 100000 nM. Take `COc1ccc(CNc2nnc(N3CCN(CCO)CC3)c3ccc(C#N)cc23)cc1Cl`: it took 100 nM to reach a half-maximal effect in the data set filed under Sus scrofa (EC50). In the data set filed under Sus scrofa, `COc1ccc(CNc2nnc(N3CCC(C)(O)CC3)c3ccc(C#N)cc23)cc1Cl` registered an EC50 of 130 nM.

For the compound `COc1ccc(CNc2nnc(N3CCC(=O)CC3)c3ccc(C#N)cc23)cc1Cl`, in the data set listed under Sus scrofa, the EC50 worked out at 13 nM. The same measure, in the same setting: next, `COc1ccc(CNc2nnc(N3CCCCC3)c3ccc(C#N)cc23)cc1Cl`: 39 nM; `COc1ccc(CNc2nnc(N3CCC(O)CC3)c3ccc([N+](=O)[O-])cc23)cc1Cl`: 30 nM; `COc1ccc(CNc2nnc(N3CCC(OC)CC3)c3ccc(C#N)cc23)cc1Cl`: 100 nM. On the same count and under the same terms, next, `COc1ccc(CNc2nnc(N3CCN(C)CC3)c3ccc(C#N)cc23)cc1Cl`: 320 nM; `COc1ccc(CNc2nnc(N3CCC(CCO)CC3)c3ccc(C#N)cc23)cc1Cl`: 30 nM; `COc1ccc(CNc2nnc(N3CCC(C(=O)O)CC3)c3ccc(C#N)cc23)cc1Cl`: 170 nM. For the compound `COc1ccc(CNc2nnc(N3CCC(CO)CC3)c3ccc(C#N)cc23)cc1Cl`, in the data set filed under Sus scrofa, a half-maximal response (EC50) required 19 nM.
